# KDM4C inh – blocks human GASC-1 (KDM4C) demethylase activity. actives 0.15% (n = 96,000). inhibition, % at 12.5 µM. AID 720574. GST-KDM4C 2-372, H3K9me3 peptide, LANCE TR-FRET;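 active = mean replicate inhibition above about 25%, with at least 55% of replicates also reaching it, limit read from the data, passing the limit was not always enough; inconclusive = only one of those two conditions met; inactive = neither condition met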
#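 Test system – GST-tagged GASC-1 (JMJD2C) catalytic fragment, aa 2-372 · Medium – HEPES buffer, pH 7.5, plus ascorbate · Reagent – H3K9me3 peptide with Fe(II)/2OG · Compound – one test concentration per compound · Timing – 30 min reaction, 60 min detection, RT · Technique – TR-FRET with Eu antibody and ULight streptavidin, EDTA stop · Read-out basis – inhibition from TR-FRET ratio decrease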
# T cruzi growth – blocks T. cruzi growth in NIH3T3 culture. AID 624255. inhibition, % at 8.34 µM. T. cruzi beta-gal in NIH3T3, GalScreen luminescence, 90 h. actives 5.9% (n = 77,000);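 active = mean inhibition above about 93%, with at least 55% of replicates each passing it, limit read from the data, passing the limit was not always enough; inconclusive = only one of those two conditions holds; inactive = neither condition holds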
# Pf Dd2 growth – P. falciparum Dd2 growth inhibition. SYBR Green, 72 h; stronger effect = lower value. actives 2.3% (n = 94,000). activity change, % at 10 µM; in the data active = activity change below about -80%; inconclusive = no clear call, values can overlap the other calls
# IDH1 R132H inh – IDH1 R132H (human) inhibition; IDH1 R132H reductase, diaphorase/resazurin fluorescence, 60 min; inhibition, % at 10 µM; actives 0.18% (n = 70,000); in the data active = inhibition above about 34%; inconclusive = no clear call, values can overlap the other calls; inactive = below about 11%;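 also: 0% = DMSO and 100% = no enzyme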
# Target sequence (O75874 whole entry R132H): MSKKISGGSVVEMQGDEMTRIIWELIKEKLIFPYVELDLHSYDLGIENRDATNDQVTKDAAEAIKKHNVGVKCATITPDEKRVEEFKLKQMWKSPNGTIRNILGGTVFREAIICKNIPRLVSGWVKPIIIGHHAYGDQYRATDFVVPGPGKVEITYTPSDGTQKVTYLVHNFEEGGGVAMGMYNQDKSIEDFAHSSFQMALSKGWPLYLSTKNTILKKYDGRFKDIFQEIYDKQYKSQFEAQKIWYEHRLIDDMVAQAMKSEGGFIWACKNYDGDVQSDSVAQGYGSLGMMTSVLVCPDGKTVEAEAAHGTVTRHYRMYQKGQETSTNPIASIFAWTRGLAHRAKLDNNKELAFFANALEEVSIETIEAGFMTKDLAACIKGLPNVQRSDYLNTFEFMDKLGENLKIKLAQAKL
# * hit, by the source's call; ? = inconclusive; nt = not tested or not shown; ! = repeats disagree. Only some compounds are listed: those with a hit (about 5.9% of all), similar ones and a draw of the others.
SMILES,KDM4C inh,T cruzi growth,Pf Dd2 growth,IDH1 R132H inh
C[C@@H]1CN([C@@H](C)CO)C(=O)c2cc(NC(=O)CCCCCC(=O)Nc3ccccc3N)ccc2O[C@@H](C)CCCCO[C@@H]1CN(C)C(=O)Nc1ccc(C(F)(F)F)cc1,0,72,-82*,nt
C[C@H]1CCCCO[C@H](CN(C)Cc2ccc(C(F)(F)F)cc2)[C@@H](C)CN([C@@H](C)CO)C(=O)c2cc(NC(=O)Nc3ccc4c(c3)OCO4)ccc2O1,1,74,-30,nt
C[C@@H]1CN([C@H](C)CO)C(=O)c2cccc(NC(=O)C3CCCCC3)c2O[C@@H]1CN(C)Cc1ccc(C(=O)Nc2ccccc2N)cc1,-2,70,-84*,-1
C[C@@H]1CN([C@H](C)CO)C(=O)c2cccc(NC(=O)c3nc4ccccc4s3)c2O[C@H]1CN(C)C(=O)NC1CCCCC1,0,-60,-89*,nt
COc1ccc(-c2ccc3c(c2)[C@@H]2[C@@H](CCN2S(=O)(=O)c2ccc(OC)cc2)[C@H](CO)N3)cc1,1,49,-58,nt
C[C@@H]1CN([C@@H](C)CO)C(=O)c2c(c3ccccc3n2C)-c2ccccc2CO[C@@H]1CN(C)C(=O)Nc1ccnc(N2CCOCC2)c1,-2,nt,-3,nt
C[C@H](CO)N1C[C@H](C)[C@H](CN(C)Cc2ccc(C(=O)Nc3ccccc3N)cc2)Oc2ccc(NC(=O)CCC(F)(F)F)cc2C1=O,-1,86,-81*,nt
C[C@@H]1CCCCO[C@H](CN(C)CC2CCCCC2)[C@@H](C)CN([C@H](C)CO)C(=O)c2cc(NC(=O)Nc3ccc(C(F)(F)F)cc3)ccc2O1,-2,96,-37,0
C[C@@H]1CCCCO[C@@H](CN(C)Cc2ccc(C(=O)Nc3ccccc3N)cc2)[C@@H](C)CN([C@H](C)CO)C(=O)c2cc(NC(=O)Nc3ccc(F)cc3)ccc2O1,0,nt,-87*,nt
COC(=O)[C@H]1[C@H](CO)[C@H]2Cn3c(ccc(-c4ccc(F)cc4)c3=O)[C@H]2N1C(=O)C1CC1,0,73,6,nt
O=C(Nc1cccc(F)c1)N1C[C@@H]2N[C@H](C1)C2c1ccc(-c2cccnc2)cc1 (some centres not stated),0,nt,-51,nt
Cc1ccc(S(=O)(=O)N(C)C[C@H]2OCCCC[C@H](C)Oc3ccc(NC(=O)Nc4cccc5ccccc45)cc3C(=O)N([C@@H](C)CO)C[C@H]2C)cc1,nt,nt,-82*,nt
Cc1nn(C)cc1NC(=O)C[C@H]1CC[C@@H]2[C@H](COc3ccc(NC(=O)C(C)C)cc3C(=O)N2C)O1,9,43,-30,nt
CC(C)C#Cc1ccc([C@@H]2[C@@H](C#N)N(C(=O)C3CC3)[C@H]2CO)cc1,-1,44,-9,nt
CN1c2ccc(-c3cccc(F)c3)cc2[C@H]2[C@H](CCN2C(=O)C2CCC2)[C@@H]1CO,-1,nt,-46,nt
CC(C)NC(=O)Nc1cccc2c1O[C@@H](CN(C)C(=O)Nc1cccc3ccccc13)[C@H](C)CN([C@H](C)CO)C2=O,2,-24,-6,nt
Cc1ccc(S(=O)(=O)N(C)C[C@H]2OCCCC[C@H](C)Oc3ccc(NC(=O)C4CCCCC4)cc3C(=O)N([C@@H](C)CO)C[C@H]2C)cc1,0,63,-89*,nt
COc1cccc(CN2CC3(CN(CC4CCOCC4)C3)c3c([nH]c4cc(OC)ccc34)[C@H]2CO)c1,-3,nt,-83*,nt
C[C@H](CO)N1C[C@H](C)[C@H](CN(C)C(=O)Nc2cccc3ccccc23)Oc2ccc(NC(=O)Cc3cn(C)c4ccccc34)cc2CC1=O,-1,43,-85*,-24
COc1ccc(S(=O)(=O)N(C)C[C@@H]2OCCCC[C@H](C)Oc3ccc(NS(=O)(=O)c4ccc(C)cc4)cc3C(=O)N([C@H](C)CO)C[C@@H]2C)cc1,0,113*,-62,nt
Cc1noc(C)c1S(=O)(=O)Nc1ccc2c(c1)CC(=O)N([C@H](C)CO)C[C@@H](C)[C@@H](CN(C)Cc1ccc(C(=O)Nc3ccccc3N)cc1)O2,-2,nt,-89*,8
COc1ccc(S(=O)(=O)N(C)C[C@H]2OCCCC[C@H](C)Oc3ccc(NC(=O)Nc4ccc(C(F)(F)F)cc4)cc3C(=O)N([C@H](C)CO)C[C@@H]2C)cc1,-1,87,-62,nt
C[C@@H]1CCCCO[C@H](CN(C)Cc2ccc(Cl)c(Cl)c2)[C@@H](C)CN([C@@H](C)CO)C(=O)c2cc(NS(=O)(=O)c3ccccc3)ccc2O1,nt,94,-38,3
COc1cccc(S(=O)(=O)N2CCCCN3[C@H](C2)[C@H](c2ccc(C4=CCCCC4)cc2)[C@@H]3CO)c1,-1,41,5,nt
O=C(NC1CCCC1)N1CCCCN2[C@H](CO)[C@@H](c3ccc(/C=C/c4ccccc4)cc3)[C@H]2C1,-4,57,-29,nt
SMILES,KDM4C inh,T cruzi growth,Pf Dd2 growth,IDH1 R132H inh
C[C@@H]1CCCCO[C@H](CN(C)C(=O)Nc2ccc3c(c2)OCO3)[C@H](C)CN([C@H](C)CO)C(=O)c2cc(NC(=O)NC3CCCCC3)ccc2O1,0,63,-82*,nt
CNC[C@@H]1Oc2ncc(C3=CCCC3)cc2C(=O)N([C@@H](C)CO)C[C@@H]1C,0,31,-8,-1
C[C@@H]1CN([C@@H](C)CO)S(=O)(=O)c2ccc(-c3ccncc3)cc2O[C@H]1CN(C)C(=O)Nc1ccc(C(F)(F)F)cc1,0,83,17,0
CCCc1cc(=O)[nH]c(SCC(=O)Nc2cc(Cl)ccc2Cl)n1,nt,nt,nt,0
Cc1noc(C)c1S(=O)(=O)N(C)C[C@H]1OCCCC[C@@H](C)Oc2ccc(NC(=O)c3ccccc3)cc2C(=O)N([C@@H](C)CO)C[C@@H]1C,-1,35,-84*,nt
COc1ccc(S(=O)(=O)Nc2ccc3c(c2)C(=O)N([C@H](C)CO)C[C@H](C)[C@H](CN(C)Cc2ccc(-c4ccccc4)cc2)O3)cc1,-1,67,12,0
CN(C)CC(=O)N1C[C@@H]2N[C@H](C1)C2c1ccc(/C=C/c2ccccc2)cc1 (some centres not stated),-1,nt,-91*!,nt
CC(C)NC(=O)N1[C@H](CO)[C@@H](c2ccc(-c3ccc(F)cc3)cc2)[C@@H]1C#N,-1,32,-10,nt
COc1cccc(CN(C)C[C@H]2OCc3ccccc3-c3c(n(C)c4ccccc34)C(=O)N([C@@H](C)CO)C[C@H]2C)c1,-3,nt,-87*,nt
O=C(C[C@H]1CC[C@H]2NC[C@H](O)COC[C@@H]2O1)N1CCc2ccccc2C1,2,14,5,nt
C[C@@H]1CCCCO[C@@H](CN(C)Cc2ccc(Cl)c(Cl)c2)[C@H](C)CN([C@H](C)CO)C(=O)c2cc(NC(=O)C3CCCCC3)ccc2O1,2,84,-83*,0
C[C@H](CO)N1C[C@H](C)[C@@H](CN(C)C(=O)C2CCCCC2)Oc2cc(C#CC(C)(C)O)ccc2S1(=O)=O,0,33,1,nt
CCCNC(=O)N1CCC2(CC1)CN(Cc1ccc(F)cc1)[C@@H](CO)c1[nH]c3cc(OC)ccc3c12,-2,nt,-88*,nt
CCCNC(=O)N1[C@H](CO)[C@H](c2ccc(-c3ccc(C#N)cc3)cc2)[C@@H]1CNC,-1,nt,-84*,nt
COCC(=O)N1CCCCN2[C@H](CO)[C@@H](c3ccc(C#Cc4ccc(OC)cc4)cc3)[C@H]2C1,2,92,6,nt
C[C@@H]1CN([C@H](C)CO)C(=O)c2cc(NC(=O)Nc3cccc4ccccc34)ccc2O[C@@H](C)CCCCO[C@@H]1CN(C)S(=O)(=O)c1cn(C)cn1,-7,35,-88*,nt
C[C@@H]1CN([C@H](C)CO)C(=O)c2cc(NC(=O)CCCCCC(=O)Nc3ccccc3N)ccc2O[C@@H](C)CCCCO[C@H]1CN(C)Cc1ccc(Cl)c(Cl)c1,0,nt,-91*,3
C[C@@H]1CCCCO[C@@H](CN(C)C(=O)Nc2ccccc2)[C@@H](C)CN([C@@H](C)CO)C(=O)c2cc(NC(=O)Nc3ccc(F)cc3)ccc2O1,-1,nt,nt,3
COc1cccc(NC(=O)N(C)C[C@@H]2Oc3cc(C#Cc4ccncc4)ccc3S(=O)(=O)N([C@H](C)CO)C[C@H]2C)c1,1,-55,-55,nt
